# Assay results taken from ChEMBL document CHEMBL1153325, “Morpholine containing CB2 selective agonists” (Bioorg Med Chem Lett, 2009).
# The source made the active and inactive calls. No cut-off for these calls is given here.
# Experiments:
# Cannabinoid receptor 2 [1] = biological target: T1, Cannabinoid receptor 2 (Homo sapiens, UniProt P34972); experiment: Agonist activity at human CB2 receptor expressed in CHO cells assessed as inhibition of forskolin-induced cAMP release; type: functional, cell-based
# In short: (§1)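 CHO cells stably expressing human CB2, 5000 cells/well, incubated overnight at 37 °C. Compounds added in stimulation buffer with 1 mM IBMX, 0.25% BSA and forskolin, 30 min at 37 °C. cAMP read after lysis with a commercial kit. 100% is set by forskolin-stimulated cAMP versus the level under 200 nM CP-55940. Efficacy is relative to CP-55940, which is run twice per plate. EC50 from a four-parameter logistic fit. Each compound tested in triplicate, at least three times; mean reported.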
# Cannabinoid receptor 2 [2] = biological target: T1, Cannabinoid receptor 2; experiment: Agonist activity at human CB2 receptor expressed in CHO cells assessed as inhibition of forskolin-induced cAMP release relative to CP-55940; type: functional, cell-based; in short: as §1
# Homo sapiens = organism: Homo sapiens; experiment: Selectivity ratio of EC50 for human CB1 receptor to EC50 for human CB2 receptor
# In short: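 Inhibition is normalised to 200 nM CP-55940. EC50 from a four-parameter logistic fit. Each compound tested in triplicate, at least three times.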
# Cannabinoid receptor 2 [3] = biological target: T1, Cannabinoid receptor 2; experiment: Displacement of [3H]CP-55940 form human CB2 receptor transfected in HEK cells; type: cell-based, HEK293
# In short: (§2)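 Compounds tested at 1×10^-5 to 1×10^-10 M. Competition with [³H]-CP55940 or [³H]-Win55212 at 4 nM final. IC50 is 50% inhibition of specific binding, from a four-parameter logistic fit.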
# Cannabinoid receptor 2 [4] = biological target: T1, Cannabinoid receptor 2; experiment: Displacement of [3H]Win55212 form human CB2 receptor transfected in HEK cells; type: cell-based, HEK293; in short: as §2
# Mus musculus [5] = experiment: Antiinflammatory activity in BALB/c mouse assessed as inhibition of zymosan-induced paw edema at 30 mg/kg, po administered 60 mins before zymosan challenge measured after 3 hrs relative to control; type: functional; parameters: scale not given: the % may be the effect or the level left
# In short: (§3)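 Male Balb/c mice, 6–10 weeks old. Compound given orally in 95% PEG400/5% Tween 80 about 60 min before 0.5% zymosan in 0.9% saline, injected dorsal metatarsally into each hind paw. Paw volume measured by water plethysmometry before challenge and 3 h after. Inhibition of swelling is relative to vehicle-dosed mice, six per group.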
# Cannabinoid receptor 2 [6] = biological target: T1, Cannabinoid receptor 2; experiment: Displacement of [3H]CP-55940 form human CB2 receptor transfected in HEK cells at 50 nM; type: cell-based; details: HEK293
# Cannabinoid receptor 2 [7] = biological target: T1, Cannabinoid receptor 2; experiment: Inverse agonist activity at human CB2 receptor expressed in CHO cells assessed as change in forskolin-induced cAMP release; type: functional, cell-based; details: filed as inverse agonist; in short: as §1
# Mus musculus [8] = experiment: Antiinflammatory activity in BALB/c mouse assessed as inhibition of zymosan-induced paw edema at 100 mg/kg, po administered 60 mins before zymosan challenge measured after 3 hrs relative to control; type: functional; parameters: scale not given: the % may be the effect or the level left; in short: as §3
# T1 sequence (P34972 whole entry): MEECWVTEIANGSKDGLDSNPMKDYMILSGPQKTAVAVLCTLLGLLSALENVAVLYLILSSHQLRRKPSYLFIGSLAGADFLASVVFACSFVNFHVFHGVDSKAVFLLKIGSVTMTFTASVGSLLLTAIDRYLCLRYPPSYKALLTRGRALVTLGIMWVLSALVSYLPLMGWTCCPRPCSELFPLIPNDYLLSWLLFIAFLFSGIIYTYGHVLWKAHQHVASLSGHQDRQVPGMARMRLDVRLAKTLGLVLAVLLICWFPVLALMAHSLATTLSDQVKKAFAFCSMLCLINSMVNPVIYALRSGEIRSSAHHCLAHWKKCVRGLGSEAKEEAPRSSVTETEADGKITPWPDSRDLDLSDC
Structure (SMILES),EC50 (Cannabinoid receptor 2 [1]),Efficacy (Cannabinoid receptor 2 [2]),Ratio EC50 (Homo sapiens),other results
N#Cc1ccccc1-c1ccc(CN2CCO[C@@H](c3ccccc3)C2)cc1,3 nM,56%,715,
Clc1ccccc1-c1ccc(CN2CCO[C@@H](c3ccccc3)C2)cc1,25 nM,51%,306,
Cc1ccc(Cl)c(-c2ccc(CN3CCO[C@@H](c4ccccc4)C3)cc2)c1,3 nM,73%,781,
Clc1ccc(Nc2ccc(CN3CCO[C@@H](c4ccccc4)C3)cn2)cc1Cl,50 nM,80%,> 400,
Clc1cccc(-c2ccc(CN3CCO[C@@H](c4ccccc4)C3)cc2)c1Cl,6 nM,77%,960,Ki (Cannabinoid receptor 2 [3]): 312 nM; Ki (Cannabinoid receptor 2 [4]): 104 nM; Activity (Mus musculus [5]): 54%
FC(F)(F)c1ccccc1-c1ccc(CN2CCCC(c3ccccc3)C2)cc1 (racemic),30 nM,57%,195,
CN(C)c1ccc(Nc2ccc(CN3CCO[C@@H](c4ccccc4)C3)cn2)cc1,> 20000 nM,,,
Clc1ccccc1Nc1ccc(CN2CCO[C@@H](c3ccccc3)C2)cn1,30 nM,80%,250,
c1ccc(Nc2ccc(CN3CCO[C@@H](c4ccccc4)C3)cn2)cc1,140 nM,70%,> 150,
Clc1cccc(Nc2ccc(CN3CCO[C@@H](c4ccccc4)C3)cn2)c1,200 nM,80%,> 100,
Cc1ccc(Nc2ccc(CN3CCO[C@@H](c4ccccc4)C3)cn2)cc1,100 nM,80%,> 200,
c1ccc(Oc2ccc(CN3CCO[C@@H](c4ccccc4)C3)cc2)cc1,15000 nM,100%,,
O=C(NCC1CCOCC1)c1cnc(Nc2ccc(Cl)cc2Cl)nc1C(F)(F)F [GW842166X],350 nM,90%,> 60,Ki (Cannabinoid receptor 2 [3]): > 5000 nM; Ki (Cannabinoid receptor 2 [4]): > 10000 nM
c1ccc(Nc2ccc(CN3CCO[C@@H](c4ccccc4)C3)cc2)cc1,615 nM,60%,> 30,
FC(F)(F)c1ccccc1-c1ccc(CN2CCO[C@@H](c3ccccc3)C2)cc1,40 nM,50%,250,
Fc1ccc(Nc2ccc(CN3CCO[C@@H](c4ccccc4)C3)cn2)cc1,35 nM,70%,,
CN(Cc1ccc(-c2ccccc2C(F)(F)F)cc1)CC(O)c1ccccc1 (racemic),2 nM,95%,120,Activity (Cannabinoid receptor 2 [6]): Active
CC(C)c1ccc(Nc2ccc(CN3CCO[C@@H](c4ccccc4)C3)cn2)cc1,> 20000 nM,,,
Clc1cccc(Nc2ccc(CN3CCO[C@@H](c4ccccc4)C3)cn2)c1Cl,1600 nM,70%,> 10,
FC(F)(F)c1ccccc1-c1ccc(CN2CCOC(c3ccccc3)C2)cc1 (racemic),330 nM,50%,> 60,
COc1ccc(Nc2ccc(CN3CCO[C@@H](c4ccccc4)C3)cn2)cc1,65 nM,90%,> 310,
FC(F)(F)c1ccccc1-c1ccc(CN2CCO[C@H](c3ccccc3)C2)cc1,,,,Activity (Cannabinoid receptor 2 [7]): Inverse agonist
c1ccc(-c2ccc(Nc3ccc(CN4CCO[C@@H](c5ccccc5)C4)cn3)cc2)cc1,> 20000 nM,,,
Clc1ccc(Nc2ccc(CN3CCO[C@@H](c4ccccc4)C3)cn2)c(Cl)c1,10 nM,100%,> 2000,Ki (Cannabinoid receptor 2 [3]): > 10000 nM; Ki (Cannabinoid receptor 2 [4]): 2650 nM; Activity (Mus musculus [8]): 85%
Clc1ccc(Nc2ccc(CN3CCO[C@@H](c4ccccc4)C3)cn2)cc1,30 nM,80%,> 670,
